Test results published in ChEMBL document CHEMBL4196177, “Synthesis, Evaluation, and Structure-Activity Relationship Study of Lanosterol Derivatives To Reverse Mutant-Crystallin-Induced Protein Aggregation” (J Med Chem, 2018).
Activity calls are given as the source filed them.

Columns and labels:
Assay type in all cases: cell-based
[1] = test system: T1, Alpha-crystallin A chain (Homo sapiens), P02489 [Y118D]; assay: Inhibition of alpha-crystallin A Y118D mutant (unknown origin)-induced intracellular protein aggregation expressed in human HLE-B3 cells at 0.4 uM incubated for 6 to 8 hrs by fluorescence microscopy relative to untreated control
T1 sequence (whole entry): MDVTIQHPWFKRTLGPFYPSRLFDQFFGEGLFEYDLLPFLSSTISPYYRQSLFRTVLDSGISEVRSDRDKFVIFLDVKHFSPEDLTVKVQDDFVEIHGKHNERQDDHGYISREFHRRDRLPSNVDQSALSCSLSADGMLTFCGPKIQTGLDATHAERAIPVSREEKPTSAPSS

[2] = test system: T2, Gamma-crystallin C (Homo sapiens), P07315 [G129C]; assay: Inhibition of gamma-crystallin C G129C mutant (unknown origin)-induced intracellular protein aggregation expressed in human HeLa cells at 0.4 uM incubated for 6 to 8 hrs by fluorescence microscopy relative to untreated control
T2 sequence (whole entry): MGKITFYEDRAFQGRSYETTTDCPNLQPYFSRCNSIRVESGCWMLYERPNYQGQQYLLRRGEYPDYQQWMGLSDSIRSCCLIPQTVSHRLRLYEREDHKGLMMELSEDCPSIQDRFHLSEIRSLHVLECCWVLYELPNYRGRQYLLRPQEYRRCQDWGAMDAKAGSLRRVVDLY

[3] = test system: T3, Alpha-crystallin B chain (Homo sapiens), P02511 [R120G]; assay: Inhibition of alpha-crystallin B R120G mutant (unknown origin)-induced intracellular protein aggregation expressed in human HeLa cells at 0.4 uM incubated for 6 to 8 hrs by fluorescence microscopy relative to untreated control
T3 sequence (whole entry): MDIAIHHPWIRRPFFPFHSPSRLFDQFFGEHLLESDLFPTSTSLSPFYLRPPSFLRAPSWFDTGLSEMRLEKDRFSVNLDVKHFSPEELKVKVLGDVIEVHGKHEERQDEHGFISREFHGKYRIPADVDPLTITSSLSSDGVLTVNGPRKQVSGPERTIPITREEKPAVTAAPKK
Method in brief: (§1)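 Cells were transfected with mutant crystallin constructs using Lipofectamine 2000 and cultured for 16 h until the overexpressed mutants formed aggregates. Compounds were then added to the culture medium and incubated for 6~8 h. Aggregate dissolution was scored by fluorescence microscopy. For αB R120G, % inhibition at 0.4 and 4 µM was calculated against DMSO-treated cells; values are mean ± error.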

[4] = test system: T1, Alpha-crystallin A chain (Homo sapiens), P02489 [Y118D]; assay: Inhibition of alpha-crystallin A Y118D mutant (unknown origin)-induced intracellular protein aggregation expressed in human HeLa cells at 0.4 uM incubated for 6 to 8 hrs by fluorescence microscopy relative to untreated control
[5] = test system: T3, Alpha-crystallin B chain (Homo sapiens), P02511 [R120G]; assay: Inhibition of alpha-crystallin B R120G mutant (unknown origin)-induced intracellular protein aggregation expressed in human HeLa cells at 4 uM incubated for 6 to 8 hrs by fluorescence microscopy relative to untreated control; method in brief: as §1
[6] = test system: T1, Alpha-crystallin A chain (Homo sapiens), P02489 [Y118D]; assay: Inhibition of alpha-crystallin A Y118D mutant (unknown origin)-induced intracellular protein aggregation expressed in human HLE-B3 cells at 4 uM incubated for 6 to 8 hrs by fluorescence microscopy relative to untreated control
[7] = test system: T4, Gamma-crystallin D (Homo sapiens), P07320 [W43R]; assay: Inhibition of gamma-crystallin D W43R mutant (unknown origin)-induced intracellular protein aggregation expressed in human HLE-B3 cells at 4 uM incubated for 6 to 8 hrs by fluorescence microscopy relative to untreated control
T4 sequence (whole entry): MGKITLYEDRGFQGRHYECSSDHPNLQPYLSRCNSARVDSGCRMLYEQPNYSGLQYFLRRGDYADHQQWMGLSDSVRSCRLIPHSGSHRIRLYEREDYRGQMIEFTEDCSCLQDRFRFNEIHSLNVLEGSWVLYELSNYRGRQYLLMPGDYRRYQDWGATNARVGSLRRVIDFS

[8] = test system: T1, Alpha-crystallin A chain (Homo sapiens), P02489 [Y118D]; assay: Inhibition of alpha-crystallin A Y118D mutant (unknown origin)-induced intracellular protein aggregation expressed in human HeLa cells at 4 uM incubated for 6 to 8 hrs by fluorescence microscopy relative to untreated control
[9] = test system: T5, Beta-crystallin B2 (Homo sapiens), P43320 [V187E]; assay: Inhibition of beta-crystallin B2 V187E mutant (unknown origin)-induced intracellular protein aggregation expressed in human HLE-B3 cells at 4 uM incubated for 6 to 8 hrs by fluorescence microscopy relative to untreated control
T5 sequence (whole entry): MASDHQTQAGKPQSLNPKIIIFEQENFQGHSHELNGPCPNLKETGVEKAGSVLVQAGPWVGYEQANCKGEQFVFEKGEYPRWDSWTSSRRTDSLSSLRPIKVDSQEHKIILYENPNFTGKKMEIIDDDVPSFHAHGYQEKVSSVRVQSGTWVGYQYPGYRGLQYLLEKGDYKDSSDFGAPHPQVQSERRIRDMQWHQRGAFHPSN

[10] = test system: T4, Gamma-crystallin D (Homo sapiens), P07320 [W43R]; assay: Inhibition of gamma-crystallin D W43R mutant (unknown origin)-induced intracellular protein aggregation expressed in human HeLa cells at 0.4 uM incubated for 6 to 8 hrs by fluorescence microscopy relative to untreated control
[11] = test system: T5, Beta-crystallin B2 (Homo sapiens), P43320 [V187E]; assay: Inhibition of beta-crystallin B2 V187E mutant (unknown origin)-induced intracellular protein aggregation expressed in human HeLa cells at 4 uM incubated for 6 to 8 hrs by fluorescence microscopy relative to untreated control
[12] = test system: T5, Beta-crystallin B2 (Homo sapiens), P43320 [V187E]; assay: Inhibition of beta-crystallin B2 V187E mutant (unknown origin)-induced intracellular protein aggregation expressed in human HLE-B3 cells at 0.4 uM incubated for 6 to 8 hrs by fluorescence microscopy relative to untreated control
[13] = test system: T4, Gamma-crystallin D (Homo sapiens), P07320 [W43R]; assay: Inhibition of gamma-crystallin D W43R mutant (unknown origin)-induced intracellular protein aggregation expressed in human HLE-B3 cells at […] incubated for 6 to 8 hrs by fluorescence microscopy relative to untreated control
[14] = test system: T2, Gamma-crystallin C (Homo sapiens), P07315 [G129C]; assay: Inhibition of gamma-crystallin C G129C mutant (unknown origin)-induced intracellular protein aggregation expressed in human HLE-B3 cells at 0.4 uM incubated for 6 to 8 hrs by fluorescence microscopy relative to untreated control
[15] = test system: T2, Gamma-crystallin C (Homo sapiens), P07315 [G129C]; assay: Inhibition of gamma-crystallin C G129C mutant (unknown origin)-induced intracellular protein aggregation expressed in human HLE-B3 cells at 4 uM incubated for 6 to 8 hrs by fluorescence microscopy relative to untreated control
[16] = test system: T4, Gamma-crystallin D (Homo sapiens), P07320 [W43R]; assay: Inhibition of gamma-crystallin D W43R mutant (unknown origin)-induced intracellular protein aggregation expressed in human HeLa cells at 4 uM incubated for 6 to 8 hrs by fluorescence microscopy relative to untreated control
[17] = test system: T3, Alpha-crystallin B chain (Homo sapiens), P02511 [R120G]; assay: Inhibition of alpha-crystallin B R120G mutant (unknown origin)-induced intracellular protein aggregation expressed in human HLE-B3 cells at 4 uM incubated for 6 to 8 hrs by fluorescence microscopy relative to untreated control; method in brief: as §1
[18] = test system: T5, Beta-crystallin B2 (Homo sapiens), P43320 [V187E]; assay: Inhibition of beta-crystallin B2 V187E mutant (unknown origin)-induced intracellular protein aggregation expressed in human HeLa cells at 0.4 uM incubated for 6 to 8 hrs by fluorescence microscopy relative to untreated control
[19] = test system: T3, Alpha-crystallin B chain (Homo sapiens), P02511 [R120G]; assay: Inhibition of alpha-crystallin B R120G mutant (unknown origin)-induced intracellular protein aggregation expressed in human HLE-B3 cells at 0.4 uM incubated for 6 to 8 hrs by fluorescence microscopy relative to untreated control; method in brief: as §1
[20] = test system: T2, Gamma-crystallin C (Homo sapiens), P07315 [G129C]; assay: Inhibition of gamma-crystallin C G129C mutant (unknown origin)-induced intracellular protein aggregation expressed in human HeLa cells at 4 uM incubated for 6 to 8 hrs by fluorescence microscopy relative to untreated control

Measured: inhibition

C[C@H](CCCC(C)(C)O)[C@H]1CC[C@@]2(C)C3=C(CC[C@]12C)[C@@]1(C)CC[C@H](O)C(C)(C)[C@@H]1CC3
active: all assays above
